Reference: ChEMBL document CHEMBL1124123, “Graphics computer-aided receptor mapping as a predictive tool for drug design: development of potent, selective, and stereospecific ligands for the 5-HT1A receptor” (J Med Chem, 1988)

Key:
[1] = molecular target: T1, Serotonin 2 (5-HT2) receptor (Rattus norvegicus, UniProt P30994+P08909+P14842); assay: (§1) Binding affinity towards 5-hydroxytryptamine 2 receptor in rat frontal cortex using [3H]ketanserin as radioligand; format: tissue-based
Summary of the method: (§2)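 5-HT2 sites in rat brain were labelled with [3H]ketanserin in a radioligand receptor binding assay.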

[2] = molecular target: T2, 5-hydroxytryptamine receptor 1B (Rattus norvegicus, UniProt P28564); assay: Binding affinity towards 5-HT1B receptor in rat brain membrane using [3H]8-OH-DPAT as a selective ligand.; format: cell membranes
[3] = molecular target: T3, 5-hydroxytryptamine receptor 1A (Rattus norvegicus, UniProt P19327); assay: Binding affinity towards 5-hydroxytryptamine 1A receptor in rat frontal cortex using [3H]8-OH-DPAT as a radioligand; format: tissue-based
T3 sequence (P19327 whole entry): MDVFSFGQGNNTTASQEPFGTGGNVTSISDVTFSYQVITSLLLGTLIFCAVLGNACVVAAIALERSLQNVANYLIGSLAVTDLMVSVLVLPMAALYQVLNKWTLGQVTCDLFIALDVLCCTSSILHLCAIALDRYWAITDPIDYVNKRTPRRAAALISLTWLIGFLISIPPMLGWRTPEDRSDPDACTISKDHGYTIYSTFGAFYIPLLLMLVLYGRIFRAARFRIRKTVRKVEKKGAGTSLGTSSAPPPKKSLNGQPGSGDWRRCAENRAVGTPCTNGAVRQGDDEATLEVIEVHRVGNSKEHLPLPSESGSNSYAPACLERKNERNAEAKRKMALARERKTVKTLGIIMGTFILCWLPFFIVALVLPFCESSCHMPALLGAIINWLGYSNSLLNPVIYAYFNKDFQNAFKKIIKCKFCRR

[4] = molecular target: T4, Adrenergic receptor alpha-1 (Rattus norvegicus, UniProt P15823+P23944+P43140); assay: Binding affinity against alpha-1 adrenergic receptor in rat brain membrane using […] as a selective ligand.; format: cell membranes
T4 sequence (P15823 whole entry): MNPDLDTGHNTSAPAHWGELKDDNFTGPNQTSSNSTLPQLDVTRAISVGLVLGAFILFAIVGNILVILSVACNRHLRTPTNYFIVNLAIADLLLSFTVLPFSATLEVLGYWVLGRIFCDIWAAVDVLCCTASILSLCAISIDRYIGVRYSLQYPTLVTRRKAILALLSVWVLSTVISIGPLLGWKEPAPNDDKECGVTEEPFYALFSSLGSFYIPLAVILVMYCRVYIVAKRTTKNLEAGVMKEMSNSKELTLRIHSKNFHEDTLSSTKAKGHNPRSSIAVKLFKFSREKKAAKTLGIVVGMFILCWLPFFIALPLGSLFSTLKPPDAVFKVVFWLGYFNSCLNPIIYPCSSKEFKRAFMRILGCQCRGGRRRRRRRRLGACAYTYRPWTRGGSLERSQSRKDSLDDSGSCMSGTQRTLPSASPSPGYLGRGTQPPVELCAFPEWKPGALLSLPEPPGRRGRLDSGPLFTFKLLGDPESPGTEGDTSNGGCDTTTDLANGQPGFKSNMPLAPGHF
T4 sequence (P23944 whole entry): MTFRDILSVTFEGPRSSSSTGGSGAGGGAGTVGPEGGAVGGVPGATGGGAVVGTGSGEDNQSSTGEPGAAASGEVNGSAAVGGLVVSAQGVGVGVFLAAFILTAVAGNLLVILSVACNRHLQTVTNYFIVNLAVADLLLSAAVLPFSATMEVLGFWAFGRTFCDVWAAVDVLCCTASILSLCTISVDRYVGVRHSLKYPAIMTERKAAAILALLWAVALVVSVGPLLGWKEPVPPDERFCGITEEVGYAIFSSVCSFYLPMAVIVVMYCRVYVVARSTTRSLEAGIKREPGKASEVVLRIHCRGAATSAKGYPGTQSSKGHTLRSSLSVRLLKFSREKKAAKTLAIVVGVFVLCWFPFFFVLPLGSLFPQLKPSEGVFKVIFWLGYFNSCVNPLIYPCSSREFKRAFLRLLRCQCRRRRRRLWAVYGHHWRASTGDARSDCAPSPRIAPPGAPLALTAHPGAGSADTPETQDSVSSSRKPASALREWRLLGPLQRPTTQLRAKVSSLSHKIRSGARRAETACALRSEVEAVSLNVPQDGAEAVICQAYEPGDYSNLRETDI
T4 sequence (P43140 whole entry): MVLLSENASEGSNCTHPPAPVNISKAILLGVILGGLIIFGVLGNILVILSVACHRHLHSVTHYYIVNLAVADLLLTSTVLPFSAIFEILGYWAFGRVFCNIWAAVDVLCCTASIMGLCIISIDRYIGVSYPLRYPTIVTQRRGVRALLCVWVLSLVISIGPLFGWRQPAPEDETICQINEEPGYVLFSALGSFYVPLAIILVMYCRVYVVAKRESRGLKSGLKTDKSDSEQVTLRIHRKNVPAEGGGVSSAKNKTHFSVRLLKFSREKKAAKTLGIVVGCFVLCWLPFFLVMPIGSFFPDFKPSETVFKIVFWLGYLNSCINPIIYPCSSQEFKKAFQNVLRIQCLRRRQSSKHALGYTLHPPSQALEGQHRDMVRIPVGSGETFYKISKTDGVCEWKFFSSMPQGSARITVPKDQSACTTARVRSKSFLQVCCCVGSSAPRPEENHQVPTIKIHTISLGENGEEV
Summary of the method: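 Alpha1-adrenergic binding in rat brain, using [3H]prazosin as the radioligand.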

[5] = molecular target: T2, 5-hydroxytryptamine receptor 1B; assay: Binding affinity against 5-HT1B receptor in rat brain membrane using [3H]-5-HT in the presence of 8-OH-DPAT.
[6] = molecular target: T5, Adrenergic receptor alpha-2 (Rattus norvegicus, UniProt P22086+P19328+P22909); assay: Binding affinity against alpha-2 adrenergic receptor in rat brain membrane using […] as a selective ligand.; format: cell membranes
T5 sequence (P22086 whole entry): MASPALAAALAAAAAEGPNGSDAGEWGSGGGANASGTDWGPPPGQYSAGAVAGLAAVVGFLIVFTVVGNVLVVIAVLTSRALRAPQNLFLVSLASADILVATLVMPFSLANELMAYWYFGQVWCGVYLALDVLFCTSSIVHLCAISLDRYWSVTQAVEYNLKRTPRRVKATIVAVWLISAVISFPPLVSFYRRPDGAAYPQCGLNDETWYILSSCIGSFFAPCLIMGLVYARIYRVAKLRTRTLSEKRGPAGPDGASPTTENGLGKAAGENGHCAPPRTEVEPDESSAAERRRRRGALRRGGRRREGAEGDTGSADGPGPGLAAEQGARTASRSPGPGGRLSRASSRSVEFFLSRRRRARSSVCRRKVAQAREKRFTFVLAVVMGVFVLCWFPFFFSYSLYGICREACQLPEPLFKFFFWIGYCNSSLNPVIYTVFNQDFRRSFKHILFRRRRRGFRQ
T5 sequence (P19328 whole entry): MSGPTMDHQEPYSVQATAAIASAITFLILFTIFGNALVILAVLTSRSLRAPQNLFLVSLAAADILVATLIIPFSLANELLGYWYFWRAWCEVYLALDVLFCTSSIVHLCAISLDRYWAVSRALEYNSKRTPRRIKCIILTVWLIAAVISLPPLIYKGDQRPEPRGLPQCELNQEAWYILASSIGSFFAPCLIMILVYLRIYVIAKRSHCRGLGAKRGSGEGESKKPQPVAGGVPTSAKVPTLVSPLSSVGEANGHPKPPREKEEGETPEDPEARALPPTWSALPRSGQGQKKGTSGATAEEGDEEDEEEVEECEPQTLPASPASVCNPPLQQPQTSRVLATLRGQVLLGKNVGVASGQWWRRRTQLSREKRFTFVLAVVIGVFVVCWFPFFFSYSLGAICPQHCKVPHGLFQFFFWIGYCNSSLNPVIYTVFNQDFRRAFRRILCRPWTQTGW
T5 sequence (P22909 whole entry): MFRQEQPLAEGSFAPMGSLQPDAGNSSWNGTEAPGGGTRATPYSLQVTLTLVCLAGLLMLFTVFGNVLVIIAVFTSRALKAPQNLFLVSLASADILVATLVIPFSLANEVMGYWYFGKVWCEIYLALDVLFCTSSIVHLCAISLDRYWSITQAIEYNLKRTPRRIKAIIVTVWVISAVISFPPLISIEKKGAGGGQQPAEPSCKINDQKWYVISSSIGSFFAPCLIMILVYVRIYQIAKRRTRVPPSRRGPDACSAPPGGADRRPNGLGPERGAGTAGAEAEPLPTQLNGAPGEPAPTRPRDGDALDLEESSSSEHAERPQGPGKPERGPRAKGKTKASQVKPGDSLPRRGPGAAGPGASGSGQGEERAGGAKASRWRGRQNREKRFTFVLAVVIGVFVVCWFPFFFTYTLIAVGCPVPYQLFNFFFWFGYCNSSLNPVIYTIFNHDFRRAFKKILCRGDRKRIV
Summary of the method: (§3)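 Alpha2-adrenergic sites in rat brain were labelled with [3H]clonidine for radioligand binding.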

D(2) dopamine receptor [7] = molecular target: T6, D(2) dopamine receptor (Rattus norvegicus, UniProt P61169); assay: Binding affinity against Dopamine receptor D2 in rat brain membrane using [3H]-8-OH-DPAT as a selective ligand.; format: cell membranes; settings: in the assay text read “[3H]domperidone as radioligand” for “[3H]-8-OH-DPAT as a selective ligand”
Summary of the method: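 D2 receptor binding in rat brain, using [3H]domperidone as the radioligand.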

[8] = molecular target: T1, Serotonin 2 (5-HT2) receptor; assay: Binding affinity towards 5-hydroxytryptamine 2 receptor in rat brain membrane using […] as a selective ligand.; format: cell membranes; summary of the method: as §2
D(2) dopamine receptor [9] = molecular target: T6, D(2) dopamine receptor; assay: Binding affinity against Dopamine receptor D2 in rat brain membrane using [3H]domperidone as radioligand.
[10] = molecular target: T3, 5-hydroxytryptamine receptor 1A; assay: Binding affinity towards 5-hydroxytryptamine 1A receptor in rat brain membrane using [3H]8-OH-DPAT as a selective ligand.; format: cell membranes
[11] = molecular target: T5, Adrenergic receptor alpha-2; assay: Binding affinity against alpha-2 adrenergic receptor in rat brain membrane using […].; format: cell membranes; summary of the method: as §3
[12] = molecular target: T2, 5-hydroxytryptamine receptor 1B; assay: Binding affinity against 5-HT1B receptor in rat frontal cortex using [3H]-5-HT in presence of 0.1 uM […]; format: tissue-based
[13] = molecular target: T1, Serotonin 2 (5-HT2) receptor; assay: as §1

T2 sequence (P28564 whole entry): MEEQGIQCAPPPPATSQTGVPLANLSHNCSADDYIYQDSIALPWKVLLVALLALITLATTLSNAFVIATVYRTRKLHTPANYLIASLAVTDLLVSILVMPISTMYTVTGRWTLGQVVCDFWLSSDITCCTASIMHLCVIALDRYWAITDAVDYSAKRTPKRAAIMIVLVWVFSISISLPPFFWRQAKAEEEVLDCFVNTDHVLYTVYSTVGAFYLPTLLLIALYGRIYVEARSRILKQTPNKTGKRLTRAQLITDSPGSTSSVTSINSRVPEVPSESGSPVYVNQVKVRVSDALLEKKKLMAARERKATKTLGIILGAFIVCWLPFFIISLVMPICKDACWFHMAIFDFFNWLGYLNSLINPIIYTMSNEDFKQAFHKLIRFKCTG
T6 sequence (P61169 whole entry): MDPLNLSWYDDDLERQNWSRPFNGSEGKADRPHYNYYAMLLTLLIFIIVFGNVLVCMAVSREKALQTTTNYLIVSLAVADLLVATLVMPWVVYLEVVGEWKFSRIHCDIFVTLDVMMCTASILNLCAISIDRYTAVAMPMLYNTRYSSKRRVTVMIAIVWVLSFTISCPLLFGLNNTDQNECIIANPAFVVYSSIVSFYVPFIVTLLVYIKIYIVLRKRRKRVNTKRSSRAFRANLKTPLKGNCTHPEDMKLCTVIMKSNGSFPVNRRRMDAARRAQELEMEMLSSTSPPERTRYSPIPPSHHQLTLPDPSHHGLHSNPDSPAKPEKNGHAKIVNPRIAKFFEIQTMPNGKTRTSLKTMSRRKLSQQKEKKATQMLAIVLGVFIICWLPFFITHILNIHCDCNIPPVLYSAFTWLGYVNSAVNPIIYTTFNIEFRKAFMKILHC

IC50 [3] [nM] | Log IC50 [4] | IC50 [5] [nM] | Log IC50 [6] | IC50 (D(2) dopamine receptor [7]) [nM] | Log IC50 [8] | Compound | IC50 [10] [nM] | also measured
0.631 | -8 | 794 | -6.3 | 79.4 | -6.7 | O=C1CC2(CCCC2)CC(=O)N1CCCCNC[C@H]1COc2ccccc2O1 | – | –
5.01 | -6.1 | 398 | < -5 | 158 | -6.8 | O=C1CC2(CCCC2)CC(=O)N1CCCCNCC1COc2ccc3ccccc3c2O1 (stereo unspecified) | – | –
794 | -5.2 | 3160 | < -5 | – | -5.9 | O=C1CC2(CCCC2)CC(=O)N1CCCCNCC1COc2c(ccc3ccccc23)O1 (stereo unspecified) | – | IC50 (D(2) dopamine receptor [9]): 316 nM
– | -7.2 | 5010 | – | 2510 | -6.1 | O=C1CC2(CCCC2)CC(=O)N1CCCCNC[C@@H]1COc2ccccc2O1 | 20 | Log IC50 [11]: -6.2
– | – | – | – | – | – | O=C(CCCN1CCC2(CC1)C(=O)NCN2c1ccccc1)c1ccc(F)cc1 [SPIPERONE] | 123 | IC50 [12]: 1000 nM
– | – | – | – | – | – | CSc1ccc2c(c1)[C@H](N1CCN(C)CC1)Cc1ccccc1S2 | 851 | IC50 [12]: 3240 nM; Log IC50 [13]: -8.25
0.794 | -7.8 | 631 | -6.4 | 158 | -6.2 | O=C1CC2(CCCC2)CC(=O)N1CCCCNCC1COc2ccccc2O1 (stereo unspecified) | – | –
– | – | – | – | – | – | CCCN(CCC)C1CCc2cccc(O)c2C1 (stereo unspecified) [8-OH-DPAT] | – | Log IC50 [13]: -5
– | -5.3 | – | – | – | – | O=C1CC2(CCCC2)CC(=O)N1CCCCNCC1COc2cc3ccccc3cc2O1 (stereo unspecified) | 316 | –

Compound | IC50 [3] [nM] | Log IC50 [4] | IC50 [5] [nM] | Log IC50 [6] | IC50 (D(2) dopamine receptor [7]) [nM] | Log IC50 [8] | IC50 [10] [nM] | also measured
CSc1ccc2c(c1)[C@@H](N1CCN(C)CC1)Cc1ccccc1S2 | 95.5 | – | – | – | – | – | – | Log IC50 [1]: -8.2; IC50 [2]: 182 nM
